Only some compounds are listed: those with a hit (about 2.3% of all), similar ones and a draw of the others.
EBV gp42 inh: Epstein-Barr virus gp42 inhibitors, primary screen, biochemical, uHTS, fluorescence polarization | Glycoprotein 42 (Epstein-Barr virus (strain AG876)), Q1HVG2 | Fluorescence polarization binding assay, mP read-out | inhibition, % (tested at 21.74 µM) | 220,000 tested, 0.42% active; in the data active = inhibition above about 50%
Target sequence (Q1HVG2 whole entry, looked up): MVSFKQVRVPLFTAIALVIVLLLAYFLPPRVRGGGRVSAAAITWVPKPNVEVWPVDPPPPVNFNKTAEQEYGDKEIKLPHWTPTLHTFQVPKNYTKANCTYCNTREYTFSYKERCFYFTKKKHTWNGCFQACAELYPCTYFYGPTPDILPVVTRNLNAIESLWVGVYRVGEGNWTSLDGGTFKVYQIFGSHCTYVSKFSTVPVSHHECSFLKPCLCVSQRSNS
EBNA-1 inhibitor: EBNA-1 DNA-binding inhibitors, primary screen, biochemical, fluorescence polarization; inhibition, % at 14.8 µM; 300,000 tested, 0.34% active; AID 1950, 2009; in the data active = inhibition above about 28%
core dimer inh: inhibitors of HCV core protein dimerization, primary screen, biochemical, TR-FRET, high-throughput; TR-FRET GST/Flag-core106 dimerization, 1536-well; 300,000 tested, 0.33% active; inhibition, % at 5 µM;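 active = inhibition above the mean of all tested compounds plus 3 SD, set per screening campaign, cut at about 45% in these data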
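Assay system: tagged HCV core106 pair (GST and Flag); medium: KF-containing HEPES buffer, pH 7.45, DTT, CHAPS, BSA; also added: Eu donor and XL665 acceptor anti-tag antibodies; dosing: 5 µM single dose; timing: compound-protein-antibody incubation 4 h at 22.5 °C; signal: TR-FRET 671 and 617 nm emission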
ZTA counter: blocks Epstein-Barr virus ZTA, an EBNA-1 counter-screen. inhibition, % at 11 µM. AID 2234. ZTA-DNA binding, fluorescence polarization. 320,000 tested, 0.15% active; in the data active = inhibition above about 33%
Target sequence (P03206 whole entry, looked up): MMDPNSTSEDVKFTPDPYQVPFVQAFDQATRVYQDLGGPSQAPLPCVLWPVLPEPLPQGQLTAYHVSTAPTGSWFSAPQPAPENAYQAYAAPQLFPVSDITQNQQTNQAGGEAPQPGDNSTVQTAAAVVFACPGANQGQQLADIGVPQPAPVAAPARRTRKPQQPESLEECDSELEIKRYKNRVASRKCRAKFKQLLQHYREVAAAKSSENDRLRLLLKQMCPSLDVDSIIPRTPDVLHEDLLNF
HCV NS3 hel inh: inhibitors of HCV NS3 helicase, primary screen, biochemical, Cy5 molecular beacon fluorescence. NS3 helicase DNA unwinding. 290,000 tested, 0.56% active. inhibition, % at 10.9 µM. AID 1800, 2009. Hepatitis C virus NS3 helicase;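 active = inhibition above the mean of all tested compounds plus 3 SD, set per campaign, cut at about 35% in these data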;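 note: 0% = DMSO wells and 100% = thioflavine S control wells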
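Assay system: hepatitis C virus NS3 helicase domain fragment enzyme. Also added: annealed dual-labelled DNA beacon duplex, ATP-started. Timing: 1 h reaction at 25 °C, ATP-initiated. Technique: Cy5 fluorescence at 0 and 60 min, beacon hairpin quenching. Evaluation: % inhibition of unwinding. Replication: one well per compound.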
GPR7 antagonist: GPR7 receptor antagonists, primary screen, cell-based, fluorescence, single concentration; AID 1861, 2009; inhibition, % at 4.4 µM; 290,000 tested, 1.1% active; Neuropeptides B/W receptor type 1 (Homo sapiens), P48145; GPR7-expressing cells, fluorescence antagonist assay; in the data active = inhibition above about 16%, passing the limit was not always enough;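 note: cells stimulated with the agonist NPW; 0% = agonist with vehicle and 100% = vehicle without agonist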
EBNA-1 inh conf: EBNA-1 DNA-binding inhibitors, retest, confirmation, biochemical, fluorescence polarization, triplicate; shares compounds with EBNA-1 inhibitor; Recombinant EBNA-1 DBD, Cy5-DNA fluorescence polarization; inhibition, % at 14.8 µM; 830 tested, 35% active; AID 2292, 2010;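 active = mean inhibition across replicates above a set limit taken from the earlier primary screen, cut at about 28% in these data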;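 note: plate controls were EBNA-1 protein with DMSO for no effect and wells lacking EBNA-1 for full effect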
ZTA DNA inh trip: EBV Zta DNA binding inhibitors, counter-screen for EBNA-1 inhibitor project, biochemical, fluorescence polarization, triplicate; shares compounds with EBNA-1 inhibitor; Zta-ZRE DNA binding, Cy5 fluorescence polarization; inhibition, % at 11.1 µM; 830 tested, under 10 active; AID 2328, 2010;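 active = mean inhibition over triplicates above a set limit taken from the primary EBNA-1 screen, cut at about 37% in these data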;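 note: purified full length Zta protein with Cy5 labeled ZRE DNA probe; 0% = Zta with DMSO and 100% = wells lacking Zta protein; inhibitors lower polarization by freeing the labeled DNA probe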
The depositor's hits bear a star; . = not tested or not shown.

SMILES | EBV gp42 inh | EBNA-1 inhibitor | core dimer inh | ZTA counter | HCV NS3 hel inh | GPR7 antagonist | EBNA-1 inh conf | ZTA DNA inh trip
Cn1c2ccccc2c2cnn(CC(=O)Nc3ccccc3Br)c(=O)c21 | -11 | 32* | 18 | 7 | 2 | -4 | 11 | -2
CC1=NN(C(N)=S)C(=O)C1N=Nc1ccc(O)cc1 (centres undefined) | -33 | . | . | . | -4 | 0 | . | .
COc1cc(OC)c(/C=C2\SC(=O)N(CC(=O)Nc3ccccc3F)C2=O)c(OC)c1 | . | 96* | 10 | -5 | 6 | -1 | 67* | -1
O=C1c2c(O)cccc2Cc2cccc(O)c21 | . | 31* | 59* | -18 | . | . | 17 | 11
O=C(NC(Cc1ccccc1)C(=O)O)/C(=C\c1ccco1)NC(=O)c1ccc(Br)cc1 (centres undefined) | -9 | -3 | 2 | -10 | 23 | 17 | . | .
Cn1nc(C(=O)Nc2ccccc2)c2c1-c1ccccc1S(=O)(=O)C2 | . | -7 | 1 | -3 | 0 | -4 | . | .
Cc1ccc2nc(-c3ccc(NC(=O)CN4C(=O)NC(C)(c5ccc(OC(F)F)cc5)C4=O)cc3)sc2c1 (centres undefined) | -11 | 40* | -4 | 8 | -12 | -8 | 18 | 9
O=[N+]([O-])c1cccc(-c2nc3ccc([N+](=O)[O-])cc3[nH]2)c1 | 13 | -17 | -1 | 7 | -3 | -3 | . | .
O=C(Nc1nnc(CC(c2ccccc2)c2ccccc2)s1)c1ccco1 | -16 | 37* | 4 | -13 | -3 | -7 | 18 | 5
c1ccc2c(c1)ncc1cccn12 | -3 | 1 | -1 | -11 | 0 | 15 | . | .
C=CCNC(=O)c1ccc(Cn2c(=S)[nH]c3cc4c(cc3c2=O)OCO4)cc1 | -10 | 33* | 5 | 4 | -6 | 6 | 0 | 0
Cc1cc[n+](-c2nc3ccccc3nc2[N-]S(=O)(=O)c2ccccc2)cc1 | 12 | -14 | -4 | -6 | 3 | -5 | . | .
CCOc1ccc(S(=O)(=O)Nc2nc3ccccc3nc2Cl)cc1 | . | 5 | 3 | -5 | 20 | 0 | . | .
COc1cccc(CNCc2ccc(OC)cc2OC)c1 | . | -5 | -12 | -5 | -10 | -7 | . | .
O=C(OCCN1C(=O)c2ccccc2C1=O)c1ccccc1 | -15 | 46* | 1 | 19 | 4 | -7 | -12 | 6
CC1CN(Cc2ccccc2)c2nc3c(c(=O)[nH]c(=O)n3C)n2C1 (centres undefined) | -6 | -12 | -2 | -1 | -2 | -20 | . | .
Cc1cc(C)cc(SCc2noc(C(=O)NCC3CC3)c2C(=O)NCC2CC2)c1 | . | 1 | 3 | -7 | . | . | . | .
Cc1ccc(CN(c2ccc(C(=O)NCc3ccc4c(c3)OCO4)cc2)S(C)(=O)=O)cc1 | -4 | 35* | 1 | 2 | -15 | 16 | 14 | -3
CN1/C(=C\C=N\O)C(C)(C)c2ccccc21 | -3 | 0 | -3 | 1 | -9 | -1 | . | .
CO/C([O-])=N/c1c[n+](-c2ccc(Cl)cc2)no1 | -19 | 39* | 1 | 7 | 1 | -17 | -6 | -6
O=C(COC(=O)c1ccc(CNS(=O)(=O)c2ccc(F)c(Cl)c2)cc1)NCC1CCCCC1 | -26 | 31* | 3 | -11 | 4 | 0 | 0 | -1
COc1ccc(/C=C2\SC(=O)N(CC(=O)NNC(=O)c3ccccc3O)C2=O)cc1 | 58* | 54* | -1 | -8 | 7 | -11 | 7 | 8
CCOC(=O)c1c(NC(=O)CSc2nnnn2-c2ccccc2)sc2c1CCC(C)C2 (centres undefined) | -8 | 2 | 3 | 11 | 2 | 0 | . | .
O=C(Cn1nc2ccccc2n1)N/N=C/c1cc([N+](=O)[O-])ccc1O | -8 | 0 | 0 | 2 | 17 | -6 | . | .
COc1ccc(NC(=S)Nc2cc(-c3ccccc3)[nH]n2)cc1Cl | -10 | 36* | 2 | -22 | -2 | -11 | -5 | -8
